The text below walks through data of PMC6087491 (Bioorganic & medicinal chemistry, 2018).

Data set [1] deals with CAR cell line. Description: MTT antiproliferative assay against cisplatin-resistant oral squamous. The data set is classed as cell-based, human. In outline: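 Cells are a CAL27-derived line selected through 10 cycles of 10–80 μM cisplatin and maintained in DMEM/10% FBS with penicillin, streptomycin, 2 mM L-glutamine and 80 μM cisplatin. They were seeded at 2×10^4 cells/well and exposed to 0–100 μM test compound (0.5% DMSO vehicle) for 48 or 72 h. MTT (500 μg/ml) was added for 4 h at 37 °C, formazan was dissolved in DMSO, and A570 was read. Viability is expressed as % of control.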

Data set [2] relates to CAR xenograft. Put plainly: In vivo antitumor activity in CAR xenograft nude mouse model. Further details: species or system BALB/c nude mice. The gist of the method:
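Male 4-week-old BALB/c nude mice; CAR cells (cisplatin-resistant CAL27, cultured with 80 μM cisplatin), 1×10^7/mouse in medium:Matrigel 1:1, injected s.c. into flank. At ~50 mm3 (day 22), randomised into four groups; test compound oral 25, 50 or 100 mg/kg once daily ×30 in 1,2-propanediol; controls vehicle only. Caliper tumor size ([…]); tumors excised, weighed day 31.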

The nature of data set [3]: Preliminary pharmacokinetic study of compound 12 in rats. Particulars: single oral 100 mg/kg, PO-1 and PO-2 formulations, 0.5-24 h.
Data set [4] is described as follows: Toxicity monitoring and blood biochemical analysis in CAR xenograft nude mice. The data set is classed as in vivo, BALB/c nude mice.
Where [5] appears, read: read-out: IC50 (concentration for 50% antiproliferative effect), CAR cells, 48 h.
Where [6] appears, read: read-out: IC50 (concentration for 50% antiproliferative effect), CAR cells, 72 h.

Where two headings read alike, the source gives them in different places.

On to “4-[(E)-2-(3,5-dimethoxyphenyl)ethenyl]phenol [Pterostilbene, reference compound]”, for which the IC50 was 100 ± 4.78 µM in data set [1] (setting [5]) and 98.3 ± 5.21 µM in data set [1] (setting [6]).

For `N.N.[Cl][Pt][Cl]` [Cisplatin, reference compound], the IC50 in data set [1] (setting [5]) and in data set [1] (setting [6]) was above 100 µM each time.

Regarding `COc1cc(/C=C/c2ccc(OC(=O)C(C)(CO)CO)cc2)cc(OC)c1` [Compound 12, 4-(3,5-Dimethoxystyryl)phenyl-3-hydroxy-2-(hydroxymethyl)-2-methylpropanoate], the “inhibitory effects on CAR tumor size and weight” value in data set [2] (25, 50 and 100 mg/kg PO once daily for 30 days) is “dose- and time-dependent inhibitory effects”. Further, the antitumor activity entry in data set [2] (lowest oral dose 25 mg/kg/day) is “Obvious antitumor activity”. Besides, in data set [3], the “blood concentration of compound 12” value is given as “not detected”. Also, the “changes in body weight, food consumption and behavior vs untreated control” value in data set [4] (25, 50 and 100 mg/kg PO QD×30) is “no obvious changes”. Further, the “blood analysis, 12-fed groups vs control group” value in data set [4] (total protein, albumin, creatinine, BUN, uric acid, glucose, 25-100 mg/kg QD×30) is “no significant difference”.

Regarding “(E)-4-(3,5-Dihydroxystyryl)phenyl 3-hydroxy-2-(hydroxymethyl)-2-methylpropanoate [Compound 20]”, the IC50 in data set [1] (setting [5]) worked out at 52 ± 2.6 µM; in data set [1] (setting [6]) it was 50.3 ± 1.98 µM.

Turning to “(E)-4-(3-Acetoxy-5-((3-hydroxy-2-(hydroxymethyl)-2-methylpropanoyl)oxy) styryl)phenyl 3-hydroxy-2-(hydroxymethyl)-2-methylpropanoate [Compound 27]”, the IC50 came out at 122 ± 2.69 µM in data set [1] (setting [5]) and 119 ± 2.19 µM in data set [1] (setting [6]).

As for “(E)-4-(3-Acetoxy-5-methoxystyryl)phenyl 3-hydroxy-2-(hydroxymethyl)-2-methylpropanoate [Compound 18]”, the IC50 in data set [1] (setting [5]) was determined as 169 ± 3.19 µM; in data set [1] (setting [6]), 133 ± 2.45 µM.

“(E)-4-(3-Hydroxy-5-((3-hydroxy-2-(hydroxymethyl)-2-methylpropanoyl)oxy) styryl)phenyl 3-hydroxy-2-(hydroxymethyl)-2-methylpropanoate [Compound 25]”: the IC50 in data set [1] (setting [5]) turned out to be 105 ± 1.98 µM; in data set [1] (setting [6]) it was 113 ± 2.77 µM.

As to “(E)-5-(4-((3-Hydroxy-2-(hydroxymethyl)-2-methylpropanoyl)oxy)styryl)-1,3-phenylene diacetate [Compound 22]”, the results for the IC50 in data set [1] (setting [5]) and in data set [1] (setting [6]) were 103 ± 4.58 µM and 116 ± 3.96 µM, respectively.

Regarding “(E)-5-(4-((3-Hydroxy-2-(hydroxymethyl)-2-methylpropanoyl)oxy)styryl)-1,3-phenylene diacetate [Compound 23]”, the IC50 in data set [1] (setting [5]) worked out at 54.9 ± 2.59 µM; in data set [1] (setting [6]), 114 ± 3.25 µM.

As for “(E)-5-(4-Hydroxystyryl)-1,3-phenylene bis(3-hydroxy-2-(hydroxymethyl)-2-methylpropanoate) [Compound 24]”, the values for the IC50 in data set [1] (setting [5]) and in data set [1] (setting [6]) were 90.4 ± 3.65 µM and 76.9 ± 3.22 µM, respectively.
